Measured values pooled from the literature.
Protocols differ between the studies behind these lines. pEC50: −log10 of the molar value. In brackets after ≈: the same amount, converted by molar mass.

O=C(O)CN1C(=O)/C(=C/c2ccc(-c3ccc(N(c4ccccc4)c4ccccc4)cc3)cc2)NC1=S  MBC (Streptococcus pneumoniae; microbial killing, broth dilution; ATCC49619): 125 µg/mL (≈ 247 µM)
Cc1ccc(-n2cc(COc3cc(C(C)C)ccc3C)nn2)cc1  IC50 (Klebsiella pneumoniae; microbial growth, broth dilution; ATCC700603): 246 µg/mL (≈ 766 µM)
CN[C@H](CC(C)C)C(=O)N[C@H]1C(=O)N[C@@H](CC(N)=O)C(=O)N[C@H]2C(=O)N[C@H]3C(=O)N[C@H](C(=O)N[C@H](C(=O)O)c4cc(O)cc(O)c4-c4cc3ccc4O)[C@H](O)c3ccc(c(Cl)c3)Oc3cc2cc(c3O[C@@H]2O[C@H](CO)[C@@H](O)[C@H](O)[C@H]2O[C@H]2C[C@](C)(N)[C@H](O)[C@H](C)O2)Oc2ccc(cc2Cl)[C@H]1O  MIC (Streptococcus pneumoniae; microbial growth, broth dilution; ATCC49619): 0.24 µg/mL (≈ 0.166 µM)
O=C1C=C(OCc2cn(-c3ccc([N+](=O)[O-])cc3)nn2)C(=O)c2ccccc21  IC50 (Klebsiella pneumoniae; microbial growth, broth dilution; ATCC700603): 370 µg/mL (≈ 983 µM)
CC(C)(NC(=O)c1cc2c(Cl)cc(Cl)cc2[nH]1)c1cn(Cc2ccccc2Cl)nn1  inhibition (Cryptosporidium parvum; parasite growth, imaging; HCT-8; 11 µM, 72 h, intracellular): > 60%
O=C1NC(=S)N/C1=C\c1c2ccccc2c(-c2ccc(N(c3ccccc3)c3ccccc3)cc2)c2ccccc12  MBC (Streptococcus pneumoniae; microbial killing, broth dilution; ATCC49619): > 1000 µg/mL
Cc1ccc(C(C)C)cc1OS(=O)(=O)c1ccccc1  IC50 (Klebsiella pneumoniae; microbial growth, broth dilution; ATCC700603): 117 µg/mL
CCOC(=O)C=c1[nH]c(=O)c(=Cc2cn(-c3ccccc3)nc2-c2ccc(C)cc2)s1  inhibition zone (Klebsiella pneumoniae; microbial growth, well diffusion; 100000 µg/mL): 13 mm
O=C(Nc1ccccc1-c1ccc(F)c(F)c1)c1nccnc1C(F)(F)F  EC50 (Alternaria kikuchiana; microbial growth): 0.058 µg/mL
CC(C)(NC(=O)c1cc2c(F)cc(F)cc2[nH]1)c1cn(Cc2ccc(Cl)c(Cl)c2)nn1  inhibition (Cryptosporidium parvum; parasite growth, imaging; HCT-8; 11 µM, 72 h, intracellular): ~30%
O=C(O)c1cn(C2CC2)c2cc(N3CCNCC3)c(F)cc2c1=O  IC50 (Klebsiella pneumoniae; microbial growth, broth dilution; ATCC700603): 0.25 µg/mL (≈ 0.754 µM)
O=C1NC(=S)S/C1=C\c1c2ccccc2c(-c2ccc(N(c3ccccc3)c3ccccc3)cc2)c2ccccc12  MBC (Streptococcus pneumoniae; microbial killing, broth dilution; ATCC49619): > 1000 µg/mL
N#CC(=Cc1cn(-c2ccccc2)nc1-c1ccccc1)C1=NC(=O)CS1  MBC (Klebsiella pneumoniae; microbial killing, broth dilution): 0.25 µg/mL (≈ 0.675 µM)
O=C1NC(=S)N/C1=C\c1ccc(-c2ccc(N(c3ccccc3)c3ccccc3)cc2)c2ccccc12  MIC (Streptococcus pneumoniae; microbial growth, broth dilution; ATCC49619): > 1000 µg/mL
Cc1ccc(-c2nn(-c3ccccc3)cc2C=c2sc(=CC#N)[nH]c2=O)cc1  inhibition zone (Klebsiella pneumoniae; microbial growth, well diffusion; 100000 µg/mL): 16 mm
Cc1ccc2cc[nH]c2c1  pEC50 (Cryptosporidium parvum; parasite growth; HCT-8; 24 h, intracellular): 3.51
CC(C)(NC(=O)c1cc2c(Cl)cc(Cl)cc2[nH]1)c1cn(Cc2ccccc2)nn1  inhibition (Cryptosporidium parvum; parasite growth, imaging; HCT-8; 11 µM, 72 h, intracellular): > 60%
Nc1ncnc2c1ncn2[C@H]1C[C@H](O)[C@@H](COP(=O)(O)O)O1  activity vs control (Cryptosporidium parvum; parasite growth, imaging; HCT-8; 1 mM, 24 h, intracellular): 96.7%
O=C(O)CN1C(=O)/C(=C/c2ccc(-c3ccc(N(c4ccccc4)c4ccccc4)cc3)cc2)SC1=S  MIC (Streptococcus pneumoniae; microbial growth, broth dilution; ATCC49619): 15.6 µg/mL (≈ 29.8 µM)
O=S(=O)(Oc1cccc2cccnc12)c1ccccc1  IC50 (Klebsiella pneumoniae; microbial growth, broth dilution; ATCC700603): 340 µg/mL
CN(C)CC(=O)O  activity vs control (Cryptosporidium parvum; parasite growth, imaging; HCT-8; 1 mM, 24 h, intracellular): 105%
Cc1ccc(-n2cc(COc3cccc4cccnc34)nn2)cc1  IC50 (Klebsiella pneumoniae; microbial growth, broth dilution; ATCC700603): 268 µg/mL (≈ 849 µM)
NCCCCC(=O)O  activity vs control (Cryptosporidium parvum; parasite growth, imaging; HCT-8; 1 mM, 24 h, intracellular): 102%
Cc1c(NC(=O)CC2=NC(=O)CS2)c(=O)n(-c2ccccc2)n1C  MBC (Klebsiella pneumoniae; microbial killing, broth dilution): 0.5 µg/mL (≈ 1.45 µM)
COc1cccc2cc[nH]c12  EC90 (Cryptosporidium parvum; parasite growth; HCT-8; 24 h, intracellular): 682 µM
Fc1ccc(-n2cc(COc3cccc4cccnc34)nn2)cc1  IC50 (Klebsiella pneumoniae; microbial growth, broth dilution; ATCC700603): 1230 µg/mL (≈ 3830 µM)
NCCCCNCCCN  activity vs control (Cryptosporidium parvum; parasite growth, imaging; HCT-8; 1 mM, 24 h, intracellular): 100%
O=C(O)CN1C(=O)/C(=C/c2ccc(-c3ccc(N(c4ccccc4)c4ccccc4)cc3)c3ccccc23)NC1=S  MBC (Streptococcus pneumoniae; microbial killing, broth dilution; ATCC49619): > 1000 µg/mL
O=c1[nH]cnc2nc[nH]c12  activity vs control (Cryptosporidium parvum; parasite growth, imaging; HCT-8; 1 mM, 24 h, intracellular): 106%
O=C1NC(=S)N/C1=C\c1ccc(-c2ccc(N(c3ccccc3)c3ccccc3)cc2)cc1  MBC (Streptococcus pneumoniae; microbial killing, broth dilution; ATCC49619): > 1000 µg/mL
NCCCCN  activity vs control (Cryptosporidium parvum; parasite growth, imaging; HCT-8; 1 mM, 24 h, intracellular): 110%
NS(=O)(=O)c1ccc(-n2cc(COc3cccc4cccnc34)nn2)cc1  IC50 (Klebsiella pneumoniae; microbial growth, broth dilution; ATCC700603): 866 µg/mL (≈ 2270 µM)
